Laboratory results taken from PubChem BioAssay.
Activity calls are given as the source filed them.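 How the source made its calls, unless noted: active means inhibition at or above 50% at 10 µM; inactive means inhibition below 50%.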

Key:
[1] = inhibitors of TNFa-induced NFkB p65 translocation, primary screen, imaging, HUVEC, MLSMR starter and 10KST1 sets (AID 438;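 active means inhibition above 20% together with a positive visual image hit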;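 further: compound added about 3h40 before a 20 min TNFalpha stimulation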;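 on inhibition: signal is the nuclear over cytoplasmic p65 intensity ratio per well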); conditions: HUVEC TNFa-induced p65 nuclear translocation; cell count: measured here: nuclei count (cytotoxicity indicator), at 2.08 µM; inhibition: at 2 µM, stronger effect = higher value, 0% TNFa-plus-vehicle, 100% no-TNFa wells
[2] = reduction of polyQ htt aggregates in cells – imaging, exon1htt(103Q)mCFP cells, high-content imaging, primary screen (AID 483;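 active means visual image review flags a hit and inhibition of aggregation exceeds 20%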;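 further: compound exposure lasted 3 days before fixation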;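 on nuclei count: percent of the per-plate median nuclei count of sample wells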); conditions: exon1htt(103Q)mCFP cell line, aggregate imaging, at 2 µM; inhibition of aggregation: stronger effect = higher value; nuclei count: measured here: cell count, toxicity
[3] = endothelial E-selectin expression blockers – imaging, HUVEC, immunofluorescence, MLSMR starter and 10KST1 sets, primary screen (AID 487;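 active means visually confirmed hit in the image check and inhibition above 20%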;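 on inhibition: signal is fraction of cell area covered by stained E-selectin grains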;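 on nuclei count: 100% = median nuclei count of all wells on the same plate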); conditions: HUVEC TNFalpha-induced E-selectin immunofluorescence imaging, at 2 µM; inhibition: stronger effect = higher value; nuclei count: measured here: cell number, toxicity
[4] = target: Voltage-gated potassium channel subunit beta-2 (Rattus norvegicus) (UniProt P62483); experiment: inhibitors of rat Kvbeta2 reductase activity – biochemical, NADPH fluorescence, primary screen (AID 622;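 active means fluorescence slope higher than the sample average by over 3 SD, cut at about -0.22 in these data, passing the limit was not always enough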;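 further: slope of raw intensity against log time taken from 70 to 1610 s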); conditions: recombinant KvBeta, 4-cyanobenzaldehyde reduction, at 10 µM, stronger effect = higher value
[5] = target: Voltage-gated potassium channel subunit beta-2 (Rattus norvegicus) (UniProt P62483); experiment: enhancers of rat Kvbeta2 NADPH turnover – biochemical, NADPH fluorescence, primary screen (AID 623;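 active means NADPH fluorescence slope more negative than the mean of all samples by about 3 SD, 99.7% confidence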;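 further: fluorescence intensity change per second fitted from 20 to 320 s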); conditions: Recombinant KvBeta, NADPH fluorescence decrease slope, 10 min; at 10 µM; stronger effect = lower value
[6] = target: Muscarinic acetylcholine receptor M4 (Homo sapiens) (UniProt P08173); experiment: M4-linked GIRK flux change, two-sided – cell-based, HEK293 M4/GIRK, thallium flux, BTC-AM, M4 allosteric agonist project, primary screen (AID 625;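 active means fluorescence slope after compound addition differing from the mean of all tested samples at 99.7% confidence, mostly higher but some lower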;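 further: thallium influx through GIRK channels coupled to M4 in HEK293 cells with BTC-AM dye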); conditions: at 10 µM, actives lie on both sides
Method in brief: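 Material – HEK293 cells with M4 receptor and GIRK channels · Buffer or medium – pH 7.3 thallium assay buffer · Doses – one dose, 10 µM final · Timing – cells overnight at 37 °C, BTC-AM loading 1 h, reads 2 min total · Measured by – kinetic fluorescence with BTC-AM dye · Controls – carbachol and DMSO controls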

[7] = blockers of RIG-like receptor reporter activation – cell-based, Sendai virus stimulus, luciferase, 10K MLSCN set, TLR/RLR signaling modifier project, primary screen (AID 602276); conditions: HEK293 RL24 IRF3 luciferase reporter, at 10 µM, stronger effect = higher value;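 further: firefly luciferase from ISG56 promoter only with Renilla not read in this screen; 0% = Sendai virus plus DMSO and 100% = medium plus DMSO without virus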
[8] = TLR3 IRF3 reporter activation blockers – cell-based, poly I:C stimulus, luciferase, 10K MLSCN set, primary screen (AID 602277;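 active means inhibition of the reporter signal at or above 50%; inactive means inhibition below 50%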); conditions: HEK293-TLR3 RL24 IRF3 luciferase reporter, at 10 µM, stronger effect = higher value

Chain of Voltage-gated potassium channel subunit beta-2 (Rattus norvegicus) (P62483 whole entry, looked up): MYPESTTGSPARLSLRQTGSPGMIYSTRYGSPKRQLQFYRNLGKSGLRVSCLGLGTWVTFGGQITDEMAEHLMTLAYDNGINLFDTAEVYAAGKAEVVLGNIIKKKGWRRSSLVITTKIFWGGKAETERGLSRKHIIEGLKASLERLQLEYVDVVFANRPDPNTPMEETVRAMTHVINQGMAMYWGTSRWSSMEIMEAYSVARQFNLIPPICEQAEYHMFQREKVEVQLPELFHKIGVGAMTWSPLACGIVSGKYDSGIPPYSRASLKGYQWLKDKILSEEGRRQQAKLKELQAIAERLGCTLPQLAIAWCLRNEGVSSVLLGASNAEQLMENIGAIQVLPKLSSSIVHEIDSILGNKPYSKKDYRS
Chain of Muscarinic acetylcholine receptor M4 (Homo sapiens) (P08173 whole entry, looked up): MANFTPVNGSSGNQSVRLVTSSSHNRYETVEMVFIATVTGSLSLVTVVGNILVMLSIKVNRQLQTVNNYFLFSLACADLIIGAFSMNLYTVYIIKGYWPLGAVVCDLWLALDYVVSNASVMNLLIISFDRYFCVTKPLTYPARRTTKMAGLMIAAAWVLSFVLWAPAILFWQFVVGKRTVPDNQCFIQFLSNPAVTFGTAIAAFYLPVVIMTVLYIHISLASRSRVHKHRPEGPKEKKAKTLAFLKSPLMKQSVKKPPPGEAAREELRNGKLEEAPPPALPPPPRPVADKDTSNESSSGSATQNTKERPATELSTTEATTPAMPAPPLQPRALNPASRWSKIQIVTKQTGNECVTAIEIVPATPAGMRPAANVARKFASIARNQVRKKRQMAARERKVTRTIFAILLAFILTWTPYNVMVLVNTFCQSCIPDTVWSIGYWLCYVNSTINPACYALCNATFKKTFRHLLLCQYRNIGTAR

| SMILES | cell count [1] | inhibition [1] | inhibition of aggregation [2] | nuclei count [2] | inhibition [3] | nuclei count [3] | fluorescence slope [4] | NADPH fluorescence slope [5] | fluorescence slope [6] | inhibition [7] | inhibition [8] |
| --- | --- | --- | --- | --- | --- | --- | --- | --- | --- | --- | --- |
| CCCCCC1NC(=O)NC1CCCCCC(=O)O (stereo not drawn) | 457 | 0% (inactive) | 11.7% (inactive) | 103% | -129% (inactive) | 123% | -0.577 (inactive) | -5.6e-05 (inactive) | 0.00606 (inactive) | 14.6% (inactive) | 18.6% (inactive) |
| CCc1cc2c(NCCC(=O)O)nc(C)nc2s1 | 222 | -13.7% (inactive) | 13.8% (inactive) | 79% | -7.8% (inactive) | 104% | -0.575 (inactive) | -4e-05 (inactive) | 0.00598 (inactive) | 2.05% (inactive) | 15.1% (inactive) |
| Cc1cnc(C(=O)Nc2ccc(N3CCOCC3)cc2)cn1 | 392 | 3% (inactive) | -7.7% (inactive) | 117% | 4.5% (inactive) | 101% | -0.524 (inactive) | -2.8e-05 (inactive) | 0.00612 (inactive) | -19.8% (inactive) | -62% (inactive) |
| Cc1ccc(NC(=O)CS(=O)CC(=O)NCC2CCCO2)cc1 (stereo not drawn) | 515 | 7.1% (inactive) | 17.5% (inactive) | 100% | -38.7% (inactive) | 117% | -0.309 (inactive) | 1.2e-05 (inactive) | 0.00727 (inactive) | -20.7% (inactive) | -6.01% (inactive) |
| CCOC(=O)c1oc2ccccc2c1CSc1nnnn1-c1ccc(OC)cc1 | 381 | -7.7% (inactive) | 6.8% (inactive) | 95.4% | -102% (inactive) | 110% | -0.54 (inactive) | -4.1e-05 (inactive) | 0.00514 (inactive) | 25.7% (inactive) | 30.2% (inactive) |
| COc1ccccc1N1CCN(c2nc3ccccc3nc2C(C#N)C(=O)OC(C)C)CC1 (stereo not drawn) | 518 | 1% (inactive) | -12.2% (inactive) | 119% | -72.9% (inactive) | 191% | -0.523 (inactive) | -0.000323 (inactive) | 0.00467 (inactive) | -13.1% (inactive) | -6.25% (inactive) |
| Nc1sccc1C(=O)c1ccccc1 | 339 | -5.4% (inactive) | 5.8% (inactive) | 110% | -45.7% (inactive) | 129% | -0.563 (inactive) | 7.1e-06 (inactive) | 0.00467 (inactive) | -12.1% (inactive) | -9.56% (inactive) |
| O=C(Nc1ccc(Cl)cc1)N1CCSCC1 | 358 | 6.3% (inactive) | -8.3% (inactive) | 104% | 37.4% (inactive) | 84.1% | -0.494 (inactive) | -3e-05 (inactive) | 0.00504 (inactive) | -2.29% (inactive) | -14.3% (inactive) |
| CS(=O)(=O)N1CCN(C(=O)c2ccc(-c3ccccc3)cc2)CC1 | 481 | 4% (inactive) | -11% (inactive) | 108% | -287% (inactive) | 128% | -0.541 (inactive) | -5.8e-05 (inactive) | 0.00648 (inactive) | 18.4% (inactive) | 22.5% (inactive) |
| Cc1ccc(-c2[nH]nc3c2C(c2ccoc2)C(C#N)=C(N)O3)cc1C (stereo not drawn) | 853 | 3.6% (inactive) | 7.7% (inactive) | 92.5% | -111% (inactive) | 126% | -0.474 (inactive) | -5.3e-05 (inactive) | 0.00509 (inactive) | 23.8% (inactive) | 16.8% (inactive) |
| CCOc1ccc(Cl)cc1S(=O)(=O)N1CCCC1 | 208 | 1.4% (inactive) | 0.2% (inactive) | 101% | -46.5% (inactive) | 122% | -0.453 (inactive) | 2.4e-05 (inactive) | 0.00537 (inactive) | 17% (inactive) | 15.8% (inactive) |
| COc1cc(CC(=O)NCc2ccc3c(c2)OCO3)cc(OC)c1OC | 698 | -7.8% (inactive) | -5.2% (inactive) | 142% | -43.8% (inactive) | 124% | -0.519 (inactive) | -0.000135 (inactive) | 0.00565 (inactive) | 6.85% (inactive) | 10.7% (inactive) |
| COC(=O)CCc1c(C)c(C#N)c2nc3ccccc3n2c1N1CCCC1 | 490 | -2.7% (inactive) | 9.1% (inactive) | 103% | -103% (inactive) | 159% | -0.0763 (active) | -4e-06 (inactive) | 0.00578 (inactive) | 15% (inactive) | -5.51% (inactive) |
| CCOc1ccc2[nH]c(=O)c(CN(CCOC)C(=O)N3CCOCC3)cc2c1 | 373 | 2.4% (inactive) | -4% (inactive) | 90.4% | -3.2% (inactive) | 99.9% | -0.395 (inactive) | 3.3e-05 (inactive) | 0.0064 (inactive) | 3.22% (inactive) | 12.3% (inactive) |
| O=C(Nc1ccccc1)N(CCN1CCOCC1)Cc1ccccc1F | 665 | -4.1% (inactive) | -16.2% (inactive) | 101% | -68% (inactive) | 96.7% | -0.61 (inactive) | 1.5e-05 (inactive) | 0.00376 (inactive) | -14.2% (inactive) | -15.8% (inactive) |
| Nc1cc(-c2ccccc2)ccc1O | 329 | 6.3% (inactive) | 33.9% (active) | 88.4% | -40.6% (inactive) | 103% | -0.314 (inactive) | -1.6e-05 (inactive) | 0.00771 (inactive) | -0.254% (inactive) | 1.06% (inactive) |
| Cc1onc(-c2ccccc2Cl)c1C(=O)Nc1cccc(-c2cn3cccnc3n2)c1 | 369 | -10.3% (inactive) | 7.8% (inactive) | 100% | -4% (inactive) | 109% | -0.0447 (inactive) | -9.5e-06 (inactive) | 0.00573 (inactive) | 7.13% (inactive) | 1.48% (inactive) |
| CC(C(=O)N1CCCCC1)n1sc2ccccc2c1=O (stereo not drawn) | 355 | -10.8% (inactive) | -13.5% (inactive) | 111% | -96.4% (inactive) | 109% | -0.479 (inactive) | -0.000258 (inactive) | 0.00498 (inactive) | -14.1% (inactive) | -35.6% (inactive) |
| COC(=O)c1ccccc1NC(=O)c1noc2c1CCC2 | 251 | 0.3% (inactive) | 6.7% (inactive) | 100% | -15.1% (inactive) | 120% | -0.597 (inactive) | -2.5e-05 (inactive) | 0.0051 (inactive) | 13.1% (inactive) | 22.8% (inactive) |
| COc1ccc(-n2nnc3c(=O)n(C/C=C/c4ccccc4)cnc32)cc1 | 585 | -6.7% (inactive) | -19% (inactive) | 102% | -31.4% (inactive) | 115% | -0.218 (inactive) | -1.5e-05 (inactive) | 0.00695 (inactive) | 12.8% (inactive) | 7.09% (inactive) |
| COC(=O)COc1nc(C)c(Br)c(OC)n1 | 367 | 2.4% (inactive) | -14% (inactive) | 96.9% | -89.5% (inactive) | 110% | -0.615 (inactive) | -1.6e-05 (inactive) | 0.00344 (inactive) | 15.8% (inactive) | 17.1% (inactive) |
| CSc1nc2c(ccc3ccccc32)o1 | 572 | 4.2% (inactive) | -4.8% (inactive) | 104% | -70.5% (inactive) | 102% | -0.566 (inactive) | -1.5e-05 (inactive) | 0.00656 (inactive) | -5.19% (inactive) | -21.2% (inactive) |
| Cc1c(C(=O)O)sc2nc3n(c(=O)c12)CCC(C)CC3 (stereo not drawn) | 621 | -10.5% (inactive) | -7.7% (inactive) | 113% | -29.1% (inactive) | 110% | -0.442 (inactive) | 6.7e-05 (inactive) | 0.00587 (inactive) | 6.81% (inactive) | 11.1% (inactive) |
| CS(=O)(=O)Nc1ccc(C(=O)NCCc2ccccc2)cc1 | 342 | -2% (inactive) | -9.2% (inactive) | 108% | -69% (inactive) | 125% | -0.535 (inactive) | -1.7e-06 (inactive) | 0.00454 (inactive) | -13.2% (inactive) | -40.3% (inactive) |
| COCCn1nnnc1C(C(C)C)N(Cc1cccnc1)Cc1ccccc1Cl (stereo not drawn) | 526 | 2.1% (inactive) | 8.9% (inactive) | 108% | -72.3% (inactive) | 111% | -0.574 (inactive) | 1.3e-05 (inactive) | 0.00529 (inactive) | 9.31% (inactive) | 31.3% (inactive) |
| CCC(=O)Oc1ccc2c(C)cc(=O)oc2c1C | 328 | 3.4% (inactive) | -23.4% (inactive) | 98.2% | -42.2% (inactive) | 108% | -0.554 (inactive) | -4.5e-05 (inactive) | 0.00649 (inactive) | 10.7% (inactive) | -2.94% (inactive) |
| COc1ccc(-c2ccc(CCC(=O)O)n2NC(=O)c2cccs2)cc1 | 645 | -3.5% (inactive) | -1.9% (inactive) | 108% | -35.1% (inactive) | 131% | -0.464 (inactive) | -3.6e-05 (inactive) | 0.00607 (inactive) | 2.14% (inactive) | 42.4% (inactive) |
| CC(=O)Nc1ccc2nc(-c3cccnc3)[nH]c2c1 | 435 | -3.2% (inactive) | -1.8% (inactive) | 106% | -9.3% (inactive) | 116% | -0.571 (inactive) | 1.8e-05 (inactive) | 0.00606 (inactive) | -7.23% (inactive) | -16.4% (inactive) |
